Screens deposited in PubChem BioAssay by several laboratories.
PREPL inh: inhibits the human prolyl oligopeptidase-like enzyme | 320,000 compounds, 0.68% hits | Q4J6C6 | recombinant PREPL, fluorescence polarization activity-based probe | AID 2751 | inhibition, % at 5.96 µM; in the data active means inhibition above about 43%;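 further: 0% = enzyme with DMSO and 100% = wells lacking enzyme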
UBC13 inh: inhibitors of human UBC13 polyubiquitin chain formation; P61088; TR-FRET; inhibition, % at 20 µM; 330,000 compounds, 0.47% hits; AID 485273; in the data active means inhibition above about 45%, passing the limit was not always enough
Target sequence (P61088 whole entry, looked up): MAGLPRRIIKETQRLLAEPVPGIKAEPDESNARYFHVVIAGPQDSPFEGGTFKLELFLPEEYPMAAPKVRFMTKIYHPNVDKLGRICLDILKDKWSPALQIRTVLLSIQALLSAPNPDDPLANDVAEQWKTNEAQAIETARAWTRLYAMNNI
PP1 counter: counter-screen for PP5 inhibitors: inhibitors of human PP1-alpha; P62136; purified PP1alpha, OMFP fluorescence; inhibition, % at 6.7 µM; 320,000 compounds, 0.9% hits;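 active means inhibition above the mean inhibition of all tested compounds plus 3 SD, computed separately for each screening campaign, cut at about 15% in these data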
Fh CTSL1 inh: counter-screen for PFM18AAP inhibitors: inhibitors of F. hepatica cathepsin L1; recombinant F. hepatica cathepsin L1, Z-Leu-Arg-MCA fluorescence; inhibition, % at 5.96 µM; 300,000 compounds, 0.49% hits;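 active means inhibition above the mean of all tested compounds plus 3 SD, set per screening campaign, cut at about 17% in these data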;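 further: 0% = plate median of test compound wells and 100% = 1 µM Z-Phe-Ala-diazomethylketone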
PP5 inh: PP5 (human) phosphatase inhibition; 320,000 compounds, 0.18% hits; AID 1987; purified PP5c, OMFP substrate fluorescence; P53041; inhibition, % at 6.7 µM;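 active means inhibition above the campaign's mean inhibition across all tested compounds plus 3 SD, cut at about 9.5% in these data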;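 further: 0% = DMSO only and 100% = 100 µM cantharidin control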
Target sequence (P53041 whole entry, looked up): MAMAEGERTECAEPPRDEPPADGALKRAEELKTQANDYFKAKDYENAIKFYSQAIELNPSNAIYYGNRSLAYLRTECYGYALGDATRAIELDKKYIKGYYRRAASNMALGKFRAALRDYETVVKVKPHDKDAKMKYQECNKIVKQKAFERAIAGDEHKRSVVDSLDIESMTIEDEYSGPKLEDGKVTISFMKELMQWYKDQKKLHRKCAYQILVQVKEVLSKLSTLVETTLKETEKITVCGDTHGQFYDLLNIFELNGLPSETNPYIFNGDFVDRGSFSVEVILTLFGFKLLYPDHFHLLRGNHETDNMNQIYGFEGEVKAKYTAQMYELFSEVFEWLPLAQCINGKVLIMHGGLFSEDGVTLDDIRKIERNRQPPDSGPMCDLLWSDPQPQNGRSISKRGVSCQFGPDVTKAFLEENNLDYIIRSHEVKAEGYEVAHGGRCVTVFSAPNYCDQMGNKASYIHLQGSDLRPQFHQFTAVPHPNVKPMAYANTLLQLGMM
UCH37 DUB inh: blocks the human deubiquitinase UCH37; purified proteasome/UCH37, Ub-AMC cleavage fluorescence; inhibition, % (test concentration not listed); Q9Y5K5; 330,000 compounds, 0.33% hits; AID 588478;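 active means mean inhibition over replicate wells above about 20%, limit read from the data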;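 further: 0% = compound-free wells with enzyme and 100% = wells lacking proteasome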
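Schedule: 30 min plus 25 min, room temperature / Material: human UCH37 within purified proteasomes / Technique: AMC fluorescence intensity at 355/460 nm / Buffer or medium: pH 7.4 Tris-HCl (50 mM) with ovalbumin, ATP-MgCl2, DTT / Controls: wells without proteasome as full block, compound-free enzyme plus substrate as uninhibited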
UCH37 reconfirm: UCH37 Ub-AMC cleavage inhibition, confirmed | AID 624100 | 480 compounds, 27% hits | shares compounds with UCH37 DUB inh | inhibition, % at 20 µM | Proteasome-bound UCH37, Ub-AMC cleavage fluorescence;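 active means average inhibition over replicates above about 50%, so the earlier screening hit is confirmed, limit read from the data; inactive means the rest, counted as false positives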;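 further: based on cleavage rate fitted by regression over a 30 min kinetic read; 0% = proteasome plus Ub-AMC and 100% = Ub-AMC without proteasome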
Numbers without * were called inactive. An excerpt weighted towards active compounds, which were near 2.3% of everything screened.

C=CCNC(=S)NN=Cc1ccccc1OCCOc1ccccc1 was read as UCH37 DUB inh -1.
CC(CCc1ccc2c(c1)OCO2)=NN=C(N)SC1CC(=O)N(c2ccc(Cl)cc2)C1=O (stereo not drawn) was read as UCH37 DUB inh 2.
Screening COCCNC(=O)/C(C#N)=C/c1ccc(-c2ccc(OC)cc2[N+](=O)[O-])o1 returned PREPL inh 10, UBC13 inh -31, PP1 counter -1, Fh CTSL1 inh 6, PP5 inh -2, UCH37 DUB inh 52* and UCH37 reconfirm 30.
`COc1ccc2c(c1)c(C)cc[n+]2Cc1ccccc1` gave UBC13 inh 6 and UCH37 DUB inh -177.
O=C1C=C(N2CCOCC2)c2ccccc2C1=O was read as PREPL inh 16, UBC13 inh -195, PP1 counter 4, Fh CTSL1 inh 112*, PP5 inh 9, UCH37 DUB inh 97* and UCH37 reconfirm 130*.
Screening O=C(CSc1nnc(SCc2ccc(Cl)cc2)s1)NN=Cc1c[nH]c2ccccc12 returned UCH37 DUB inh 8.
`CCOc1ccc(C(=O)NCCC2=CCCCC2)cc1OCC` gave PREPL inh 13, UBC13 inh 5, PP1 counter 3, Fh CTSL1 inh -2, PP5 inh -3, UCH37 DUB inh 32* and UCH37 reconfirm 35.
For COc1cc(OC)c(OC)cc1C=NNC(=O)c1cnccn1 the results were UCH37 DUB inh 41* and UCH37 reconfirm 27.
CC(=O)Nc1ccc(Sc2ccc([N+](=O)[O-])o2)cc1 was read as UCH37 DUB inh 28* and UCH37 reconfirm 26.
COCCNC(=S)NN=Cc1c(C)[nH]c2ccccc12 was read as UCH37 DUB inh 12.
O=C(Nc1ccccc1)Nc1ccccc1Br was read as PREPL inh 14, UBC13 inh -8, PP1 counter -3, Fh CTSL1 inh -2, PP5 inh 1 and UCH37 DUB inh 1.
For N#C/C(=C\c1ccc(N2CCOCC2)o1)C(=O)NCC1CCCO1 (stereo not drawn) the results were PREPL inh 3, UBC13 inh -167, PP1 counter 1, Fh CTSL1 inh 9, PP5 inh 3, UCH37 DUB inh 31* and UCH37 reconfirm 40.
For CC1CCCC(C)N1C(=O)COc1ccc(C(=O)NN=Cc2ccc(C(=O)O)cc2)cc1 (stereo not drawn) the results were UCH37 DUB inh 3.
O=C(O)CN1C(=O)/C(=C\c2cccc(OCc3ccc(Cl)cc3)c2)SC1=S was read as PREPL inh -16, UBC13 inh -27, PP1 counter 11, Fh CTSL1 inh 3, PP5 inh 0, UCH37 DUB inh 28* and UCH37 reconfirm 82*.
`CCCCC1CC(C(C)=NNC(N)=O)OC1=O` (stereo not drawn) gave UCH37 DUB inh 3.
Screening COc1ccc(C=NNc2ccc(C(F)(F)F)cc2[N+](=O)[O-])cc1 returned UCH37 DUB inh 2.
Screening CC(=NO)C(C)(C)Nc1ccccc1F returned UCH37 DUB inh 2.
Screening Cc1cccc(NC2=C(NC(=O)c3ccccc3)C(=O)c3ccccc3C2=O)c1 returned PREPL inh 15, UBC13 inh -138, PP1 counter -1, Fh CTSL1 inh 2, PP5 inh 1, UCH37 DUB inh 52* and UCH37 reconfirm 42.
For NS(=O)(=O)c1ccc(N=Nc2ccc(=O)[nH]c2O)cc1 the results were PREPL inh 8, PP1 counter 9, Fh CTSL1 inh 10, PP5 inh -3, UCH37 DUB inh 32* and UCH37 reconfirm 15.
`CCC(=NN=C(CC)c1ccc(O)cc1)c1ccc(O)cc1` gave UCH37 DUB inh 4.
Screening CSc1nnc(NC(=O)c2cc(=O)c3cc(C)cc(C)c3o2)s1 returned PREPL inh 7, UBC13 inh -8, PP1 counter 0, Fh CTSL1 inh 5, PP5 inh -1, UCH37 DUB inh 34* and UCH37 reconfirm 9.
For COc1ccc(/C=N/Nc2cc(C)nc3ccccc23)cc1 the results were PREPL inh 42, UBC13 inh 17, PP1 counter 4, Fh CTSL1 inh -2 and PP5 inh 3.
For COc1ccccc1-c1oc2ccccc2c1C#CC1(O)CCCCC1 the results were PREPL inh 5, UBC13 inh 14 and UCH37 DUB inh -9.
Cn1ncc([N+](=O)[O-])c1C(=O)NN=Cc1cccc([N+](=O)[O-])c1 was read as UCH37 DUB inh 6.
CC(C)(C)OC(=O)CNC(=O)c1nc[nH]c1C(=O)N1CCN(C(=O)OC(C)(C)C)CC1 was read as PREPL inh -1, UBC13 inh 0, PP1 counter -4, Fh CTSL1 inh 1, PP5 inh 0 and UCH37 DUB inh -2.
For COc1ccc(N(CC(=O)NN=Cc2cccnc2)S(=O)(=O)c2ccc(C)cc2)cc1OC the results were UCH37 DUB inh 5.
Screening CC(C)=CCC(C)(C)C1OCCN1C(=O)c1ccccc1 (stereo not drawn) returned PREPL inh 7, UBC13 inh 5, PP1 counter 4, Fh CTSL1 inh 2, PP5 inh 0, UCH37 DUB inh 63* and UCH37 reconfirm 68*.
Screening COc1ccc(N(N=C2Sc3ccccc3C2=O)C(C)=O)cc1 returned UCH37 DUB inh 78* and UCH37 reconfirm 29.
Screening CC(C)=CCC1=C(OCC(=O)O)C(=O)c2ccccc2C1=O returned PREPL inh 13, UBC13 inh -87, PP1 counter -2, Fh CTSL1 inh 45*, PP5 inh 5, UCH37 DUB inh 81* and UCH37 reconfirm 39.
COc1cc(/C=C(\C#N)c2nc3ccccc3s2)cc([N+](=O)[O-])c1O was read as UBC13 inh -221, UCH37 DUB inh 26* and UCH37 reconfirm 53*.
Screening NC(=O)NN=Cc1cn(-c2ccccc2)nc1-c1cccnc1 returned UCH37 DUB inh 0.
O=C(CNc1ccccc1)NN=Cc1ccc2c(c1)OCO2 was read as UCH37 DUB inh 2.
CN(C)CCCN(C(=O)c1ccc([N+](=O)[O-])s1)c1nc2cc3c(cc2s1)OCCO3 was read as PREPL inh 5, UBC13 inh 10, PP1 counter 5, Fh CTSL1 inh 6, PP5 inh 2, UCH37 DUB inh 56* and UCH37 reconfirm 4.
Screening CCCC1=C(C(=O)OCC)C(c2ccc(OC)c(C)c2OC)C(C#N)=C(N)O1 (stereo not drawn) returned PREPL inh 11, UBC13 inh 0, PP1 counter 1, Fh CTSL1 inh -3, PP5 inh 4, UCH37 DUB inh 31* and UCH37 reconfirm -39.
